Results reported in publication PMC2555998 (The Journal of Biological Chemistry, 2008).
Where no end group is shown, it is not given here.

What was measured:
[1] = target: CaM12 (D22A/D58A CaM) (Homo sapiens, UniProt P0DP23, D23A/D59A); assay: Ca^2+ dissociation kinetics of CaM12 complexes with Cx32 peptides; type: binding; settings: n = 1; for k4 (EF4, C-terminal CaM lobe) / relative amplitude A3 (EF3) / relative amplitude A4 (EF4): Table 3, CaM12 + C-terminal peptide; for k4 (EF4, C-terminal CaM lobe): 21 °C
Outline: (§1)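 Human liver wild-type CaM and the EF-hand mutants CaM12 (D22A/D58A) and CaM34 (D95A/D131A) were expressed in E. coli and HPLC-purified, EGTA-free. In stopped flow, 90 µM quin 2 with no added Ca2+ was mixed with 3 µM CaM or CaM·peptide in 50 µM Ca2+ buffer (mixing-chamber concentrations). Buffer was 50 mM K+-PIPES pH 7.0, 100 mM KCl, 2 mM MgCl2.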

[2] = target: CaM (Homo sapiens, UniProt P0DP23); assay: Ca^2+ dissociation kinetics of CaM complexes with Cx32 peptides; type: binding; settings: for relative amplitude A1 (EF1) / relative amplitude A2 (EF2) / relative amplitude A3 (EF3) / relative amplitude A4 (EF4): Table 3, CaM + C-terminal peptide, n = 3 (208-226), 2 (208-227)
Outline: as §1

[3] = target: CaM34 (D95A/D131A CaM) (Homo sapiens, UniProt P0DP23, D132A/D96A); assay: Ca^2+ dissociation kinetics of CaM34 complexes with Cx32 peptides; type: binding; settings: Table 3, CaM34 + C-terminal peptide, n = 2; for k2 (EF2, N-terminal CaM lobe): 10 μM peptide, 21 °C, mean ± S.D.
[4] = target: TA-CaM; settings: cited from earlier work
[5] = target: AEDANS-T34C/T110C-CaM (Homo sapiens, UniProt P0DP23, T111C/T35C); assay: Equilibrium fluorescence titration of AEDANS-T34C/T110C-CaM with Cx32 208–226; type: binding
[6] = target: T1, DA-CaM (Homo sapiens, UniProt P0DP23, T111C/T35C); assay: Conformation of CaM in peptide complexes: donor quenching of DA-CaM; type: binding; settings: 433 nM DA-CaM, 0.5 mM CaCl2; further addition of 4.4 μM peptide
Outline: (§2)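 DA-CaM was made from T34C/T110C CaM randomly labeled with IAEDANS (donor) and DDP (quencher), then HPLC-fractionated into lobe-specific labeled species. Equilibrium titration used increasing peptide concentrations on a spectrofluorimeter. Donor quenching indicated CaM compactness in the complex, and Kd came from fitting the binding data.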

[7] = target: T1, DA-CaM; assay: Equilibrium fluorescence titration of DA-CaM with Cx32 1–19; type: binding
Outline: as §2

[8] = Ca^2+ dissociation kinetics of CaM and mutant CaMs without peptide; type: binding; settings: no peptide; calibration of ΔRF per site
Outline: as §1

[9] = cited from earlier work

Substance | k4 (EF4, C-terminal CaM lobe) ([1]; 10 μM peptide) [s⁻¹] | relative amplitude A3 (EF3) [1] | relative amplitude A4 (EF4) [1] | relative amplitude A1 (EF1) [2] | relative amplitude A2 (EF2) [2] | relative amplitude A3 (EF3) [2] | relative amplitude A4 (EF4) [2] | k2 (EF2, N-terminal CaM lobe) [3] [s⁻¹] | also measured
Ac-EVVYLIIRACARRAQRRSNP-NH2 [Cx32 208–227] | 3.1 ± 0.1 | 0.5 | 1 | 0.5 | 1.5 | 1 | 1 | 169 ± 5.6 | rate constant for both C-lobe EF hands of CaM12·peptide complex ([1]; 10 μM peptide): 3.1 ± 0.1 s^–1; involvement of the N-lobe EF hand binding ([2]; CaM complex, 10 μM peptide): 50%; relative affinity for CaM, in words ([2]; compared with 208–226 peptide): higher affinity for CaM than the 208–226 peptide; relative amplitude A1 (EF1) [3]: 0.5; relative amplitude A2 (EF2) [3]: 1
Cx32 1–21: peptide, consisting of residues 1–21, which represents the N-terminal tail CaM-binding domain of Cx32 | – | – | – | – | – | – | – | – | Kd ([4]; TA-CaM (Lys75-modified fluorescent CaM), Ca^2+-dependent): 27 nM
Cx32 216–230: peptide representing residues 216–230 of the Cx32 C-terminal tail (ACARRAQRRSNPPSR; UniProt P08034 216-230, looked up, fragment) | – | – | – | – | – | – | – | – | relative affinity for CaM, in words ([4]; compared with 208–226 peptide): higher affinity than the 208–226 peptide
EVVYLIIRACARRAQRRSN [Cx32 208–226] | 1.6 ± 0.1 | 1 | 1 | 1 | 1 | 1 | 1 | 173 ± 0.4 | Kd [5]: 3450 ± 1090 nM; increase in fluorescence on peptide binding (fold) ([5]; donor-only labeled probe AEDANS-T34C/T110C-CaM): 2.5 fold; donor AEDANS fluorescence on increasing the peptide concentration [6]: a blue shift was seen in the donor AEDANS fluorescence
MNWTGLYTLLSGVNRHSTA [Cx32 1–19] | – | – | – | – | – | – | – | – | Kd [7]: 1140 ± 100 nM
calmodulin [CaM] | – | – | – | – | – | – | – | – | ΔRF of two measurable (C-lobe) sites [8]: 0.08; higher Ca^2+ affinity of the C-terminal lobe of apo CaM (fold) ([9]; Ca^2+-free (apo) CaM, C-lobe vs N-lobe): about 5 fold; Ca^2+ dissociation from the two N-terminal lobe sites, estimated ([9]; no peptide): ~1000 s^–1
